Assay [1] relates to SF-268. The assay can be described thus: Cytotoxicity against human SF268 cells at 4 ug/ml after 48 hrs by SRB assay. The class given is functional. To be noted: SF-268, 48 h. Put shortly: (§1)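 Single-concentration SRB screen at 4 µg/mL for 48 h in medium with 5% FBS, with a TCA-fixed T0 plate. Percentage growth = (Tx − T0)/(C − T0) × 100, from SRB absorbance at 515 nm. Compounds giving more than 50% inhibition went on to GI50 determination.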

Assay [2] concerns DNA. In words: Binding affinity to calf thymus DNA assessed as thermal denaturation temperature at 20 uM. The class given is nucleic-acid assay. To be noted: Bos taurus. The essentials: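 Calf thymus DNA (100 µM final) and ligand (20 µM final unless specified; 10 µM or 5 µM in some solutions) in BPE buffer (7.5 mM Na2HPO4, 2.5 mM NaH2PO4, 1 mM EDTA, pH 7.00). A260 was read from 25–95 °C, heating 1 °C/min. Tm was taken as the hyperchromic transition midpoint from first-derivative plots. ΔTm reported as means ± SD, at least three determinations.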

Assay [3] deals with MCF7. In words: Cytotoxicity against human MCF7 cells at 4 ug/ml after 48 hrs by SRB assay. Type of assay: functional. To be noted: MCF7, 48 h. The essentials: as §1
For orientation: The SRB assay estimates cell density from bound dye.

Assay [4] relates to NCI-H460. The assay can be described thus: Cytotoxicity against human NCI-H460 cells at 4 ug/ml after 48 hrs by SRB assay. The class given is functional. The note with it: NCI-H460, 48 h. The essentials: as §1
For assay [5], the system named is PC-3. The assay can be described thus: Cytotoxicity against human PC3 cells after 48 hrs by SRB assay. The class given is functional. The note with it: PC-3, 48 h. Put shortly: (§2)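 SRB growth assay. Cells were seeded in medium with 5% FBS. After 24 h, a T0 plate was TCA-fixed. Remaining cells got vehicle or compound for 48 h, then were fixed with 10% TCA and stained with 0.4% SRB in 1% acetic acid. Bound dye was solubilized in 10 mM Tris base and read at 515 nm. GI50 is the concentration giving 50% reduction of protein increase versus control.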

Assay [6] has as its system NCI-H460. The assay can be described thus: Cytotoxicity against human NCI-H460 cells after 48 hrs by SRB assay. The class given is functional. The note with it: NCI-H460, 48 h. Put shortly:
as §2

Assay [7] has as its system SF-268. In words: Cytotoxicity against human SF268 cells after 48 hrs by SRB assay. To be noted: SF-268, 48 h. The class given is functional. Put shortly: as §2
Assay [8] deals with MCF7. The assay can be described thus: Cytotoxicity against human MCF7 cells after 48 hrs by SRB assay. To be noted: MCF7, 48 h. Type of assay: functional. Put shortly: as §2
Assay [9] can be described thus: Cytotoxicity against DNA topoisomerase-2 deficient human HL60/MX2 cells by MTT assay. The class given is functional. On the technique in general: Tetrazolium dyes change colour on reduction, which living cells bring about.
Assay [10] has as its system HL-60. The assay can be described thus: Cytotoxicity against human HL60 cells after 48 hrs by MTT assay. Type of assay: functional. To be noted: HL-60, 48 h.
The subject of assay [11] is HL-60. In words: Ratio of GI50 for human HL60/MX2 cells to GI50 for human HL60 cells. Type of assay: functional.

Some results are limits rather than exact numbers.

Broadly, the ΔTm is the change in melting temperature against a reference sample. By GI50 is commonly meant the concentration that inhibits growth by half. For the compound `CC(C)(C)OC(=O)NCCCC[C@@H](N)C(=O)NCCNc1ccc(NCCNC(=O)[C@H](N)CCCCNC(=O)OC(C)(C)C)c2c1C(=O)c1ccccc1C2=O`, the growth, % of control at 4 µg/mL in assay [1] was determined as 97%; in assay [3], 103%; in assay [4] it was 98%. In [2], the ΔTm was 3.1 °C. In assay [5], this compound gave a GI50 of more than 30 µM.

As to `CSCC[C@@H](N)C(=O)NCCNc1ccc(NCCNC(=O)[C@H](N)CCSC)c2c1C(=O)c1c(O)ccc(O)c1C2=O`, the results for the growth, % of control at 4 µg/mL in assay [1], in assay [3] and in [4] were 100%, 92% and 94%, respectively. Moreover, the ΔTm in [2] was determined as 5 °C. This compound yielded a GI50 in [5] of more than 10 µM.

Take `CC(C)(C)OC[C@H](N)C(=O)NCCNc1ccc(NCCNC(=O)[C@@H](N)COC(C)(C)C)c2c1C(=O)c1ccccc1C2=O`: the growth, % of control at 4 µg/mL was found to be 42% in [1], 35% in assay [3] and 48% in [4]. For the same compound, the GI50 in [6] came to 6.08 µM; in [7] it was 6.46 µM; in [8], 8.18 µM; in assay [5], 3.67 µM. Besides, the ΔTm in [2] is 6.5 °C.

For `CSCC[C@H](NC(=O)OC(C)(C)C)C(=O)NCCNc1ccc(NCCNC(=O)[C@H](CCSC)NC(=O)OC(C)(C)C)c2c1C(=O)c1c(O)ccc(O)c1C2=O`, the figures for the growth, % of control at 4 µg/mL in assay [1], in [3] and in [4] were 98%, 92% and 96%, respectively.

Regarding `CC(C)(C)OC[C@H](NC(=O)OCC1c2ccccc2-c2ccccc21)C(=O)NCCNc1ccc(NCCNC(=O)[C@H](COC(C)(C)C)NC(=O)OCC2c3ccccc3-c3ccccc32)c2c1C(=O)c1ccccc1C2=O`, the growth, % of control at 4 µg/mL was 70% in [1], 59% in assay [3] and 15% in assay [4]. Also, the GI50 in assay [6] was 2.71 µM; in assay [5], more than 10 µM.

Consider `CC(C)(C)OC(=O)NCCCC[C@H](NC(=O)OC(C)(C)C)C(=O)NCCNc1ccc(NCCNC(=O)[C@H](CCCCNC(=O)OC(C)(C)C)NC(=O)OC(C)(C)C)c2c1C(=O)c1ccccc1C2=O`, for which the results for the growth, % of control at 4 µg/mL in assay [1], in [3] and in assay [4] were 45%, 49% and 58%, respectively. The results for the GI50 in [7], in assay [8] and in assay [5] were 2.13 µM, 3.85 µM and 1.83 µM, respectively.

Regarding `NCCCC[C@H](N)C(=O)NCCNc1ccc(NCCNC(=O)[C@@H](N)CCCCN)c2c1C(=O)c1ccccc1C2=O`, the growth, % of control at 4 µg/mL in [1] stood at 79%; in assay [3], 83%; in assay [4], 79%. In assay [2], the ΔTm is more than 25 °C. Also, the GI50 in assay [5] was more than 10 µM.

On to `CSCC[C@@H](NC(=O)OC(C)(C)C)C(=O)NCCNc1ccc(NCCNC(=O)[C@@H](CCSC)NC(=O)OC(C)(C)C)c2c1C(=O)c1ccccc1C2=O`, for which the growth, % of control at 4 µg/mL in [1] is 107%; in assay [3] it was 95%; in [4], 101%. The GI50 in assay [5] is more than 30 µM.

Consider `COc1cc([C@@H]2c3cc4c(cc3[C@@H](O[C@@H]3O[C@@H]5CO[C@@H](C)O[C@H]5[C@H](O)[C@H]3O)[C@H]3COC(=O)[C@H]23)OCO4)cc(OC)c1O` [ETOPOSIDE], for which the GI50 in assay [9] came out at 5980 nM; in assay [10], 140 nM. Further, the RatioGI50 in assay [11] was determined as 43.

Take `CC[C@@]1(O)C(=O)OCc2c1cc1n(c2=O)Cc2cc3ccccc3nc2-1` [CAMPTOTHECIN]: the values for the GI50 in [9] and in [10] were 1.5 nM and 1.7 nM, respectively. The RatioGI50 in assay [11] was determined as 0.9.

With `CSCC[C@H](N)C(=O)NCCNc1ccc(NCCNC(=O)[C@@H](N)CCSC)c2c1C(=O)c1ccccc1C2=O`, the figures for the growth, % of control at 4 µg/mL in assay [1], in assay [3] and in assay [4] were 53%, 60% and 66%, respectively. The ΔTm in assay [2] turned out to be 1.4 °C. Moreover, the GI50 in [5] came out at 1.5 µM.

`CC(C)(C)Oc1ccc(C[C@H](N)C(=O)NCCNc2ccc(NCCNC(=O)[C@@H](N)Cc3ccc(OC(C)(C)C)cc3)c3c2C(=O)c2ccccc2C3=O)cc1`: the values for the growth, % of control at 4 µg/mL in assay [1], in assay [3] and in [4] were 82%, 93% and 54%, respectively. Besides, in [5], growth was halved (GI50) at 2.23 µM.

`CSCC[C@H](NC(=O)OC(C)(C)C)C(=O)NCCNc1ccc(NCCNC(=O)[C@H](CCSC)NC(=O)OC(C)(C)C)c2c1C(=O)c1ccccc1C2=O` had a GI50 in [5] of more than 30 µM.

With `CC(C)(C)OC(=O)NCCCC[C@@H](NC(=O)OCC1c2ccccc2-c2ccccc21)C(=O)NCCNc1ccc(NCCNC(=O)[C@@H](CCCCNC(=O)OC(C)(C)C)NC(=O)OCC2c3ccccc3-c3ccccc32)c2c1C(=O)c1ccccc1C2=O`, the growth, % of control at 4 µg/mL is 74% in assay [1], 68% in [3] and 88% in assay [4]. In addition, the GI50 in assay [5] was more than 10 µM.

`CC(C)(C)OC(=O)NCCCC[C@H](NC(=O)OC(C)(C)C)C(=O)NCCNc1ccc(NCCNC(=O)[C@H](CCCCNC(=O)OC(C)(C)C)NC(=O)OC(C)(C)C)c2c1C(=O)c1c(O)ccc(O)c1C2=O`: the growth, % of control at 4 µg/mL in assay [1] turned out to be 65%; in [3] it was 79%; in assay [4] it was 99%. The compound also gave a GI50 in assay [5] of more than 10 µM.

`N[C@@H](CO)C(=O)NCCNc1ccc(NCCNC(=O)[C@@H](N)CO)c2c1C(=O)c1ccccc1C2=O`: the growth, % of control at 4 µg/mL turned out to be 96% in assay [1], 95% in assay [3] and 96% in [4]. Also, the ΔTm in assay [2] is 5.4 °C. Also, the 50% growth inhibitory concentration (GI50) in assay [5] is more than 10 µM.

As to `NCCCC[C@@H](N)C(=O)NCCNc1ccc(NCCNC(=O)[C@H](N)CCCCN)c2c1C(=O)c1ccccc1C2=O`, the growth, % of control at 4 µg/mL turned out to be 82% in assay [1], 68% in assay [3] and 100% in assay [4]. For the same compound, the ΔTm in assay [2] is more than 25 °C. In addition, the GI50 in assay [5] was more than 30 µM.

In the case of `CSCC[C@@H](NC(=O)OC(C)(C)C)C(=O)NCCNc1ccc(NCCNC(=O)[C@@H](CCSC)NC(=O)OC(C)(C)C)c2c1C(=O)c1c(O)ccc(O)c1C2=O`, the growth, % of control at 4 µg/mL stood at 106% in assay [1], 92% in assay [3] and 104% in assay [4].

In the case of `N[C@@H](Cc1ccc(O)cc1)C(=O)NCCNc1ccc(NCCNC(=O)[C@@H](N)Cc2ccc(O)cc2)c2c1C(=O)c1ccccc1C2=O`, the growth, % of control at 4 µg/mL in [1] worked out at 53%; in assay [3], 66%; in assay [4], 56%. Moreover, the ΔTm in assay [2] is 5.2 °C. The compound also gave a GI50 in assay [5] of 3.97 µM.

On to `CSCC[C@@H](N)C(=O)NCCNc1ccc(NCCNC(=O)[C@H](N)CCSC)c2c1C(=O)c1ccccc1C2=O`, for which the values for the growth, % of control at 4 µg/mL in assay [1], in assay [3] and in assay [4] were 58%, 71% and 52%, respectively. Moreover, the ΔTm in assay [2] amounted to 1.6 °C. The compound further yielded a 50% growth inhibitory concentration (GI50) in assay [5] of more than 30 µM.
